Measurements taken from ChEMBL document CHEMBL5154945, “Discovery and Optimization of Pyrrolopyrimidine Derivatives as Selective Disruptors of the Perinucleolar Compartment, a Marker of Tumor Progression toward Metastasis” (J Med Chem, 2022).
pIC50, pKi: −log10 of the molar value. The source made the active and inactive calls. The rule behind the calls is not given here.

Experiments:
[1] = biological target: 5-hydroxytryptamine receptor 1E (Homo sapiens) (UniProt P28566); assay: Binding affinity to 5-HT1E receptor (unknown origin) at 10000 nM by radioligand displacement assay relative to control
Chain of 5-hydroxytryptamine receptor 1E (Homo sapiens) (P28566 whole entry): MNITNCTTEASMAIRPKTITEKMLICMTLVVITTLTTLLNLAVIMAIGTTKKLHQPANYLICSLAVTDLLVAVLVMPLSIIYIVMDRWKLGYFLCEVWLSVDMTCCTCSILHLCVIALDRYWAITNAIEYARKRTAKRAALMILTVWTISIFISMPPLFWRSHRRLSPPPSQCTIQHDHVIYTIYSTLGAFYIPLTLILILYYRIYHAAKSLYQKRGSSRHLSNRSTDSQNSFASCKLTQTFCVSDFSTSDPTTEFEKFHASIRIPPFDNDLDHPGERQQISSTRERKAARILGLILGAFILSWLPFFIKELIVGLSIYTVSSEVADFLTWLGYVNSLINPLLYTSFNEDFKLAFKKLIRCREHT

[2] = biological target: Alpha-1D adrenergic receptor (Homo sapiens, UniProt P25100); assay: Binding affinity to alpha1D receptor (unknown origin) by radioligand displacement assay
A549 = assay: Anticancer activity against human A549 cells assessed as cell growth inhibition; type: functional, cell-based; details: dose 1-100 µM, DDE = dose-dependent effect
SF-539 = assay: Anticancer activity against human SF-539 cells assessed as cell growth inhibition; type: functional, cell-based; details: dose 1-100 µM, DDE = dose-dependent effect
Malme-3M = assay: Anticancer activity against human Malme-3M cells assessed as cell growth inhibition; type: functional, cell-based; details: dose 1-100 µM, DDE = dose-dependent effect
SK-MEL-2 = assay: Anticancer activity against human SK-MEL-2 cells assessed as cell growth inhibition; type: functional, cell-based; details: dose 1-100 µM, DDE = dose-dependent effect
Hs-578T = assay: Anticancer activity against human Hs-578T cells assessed as cell growth inhibition; type: functional, cell-based; details: dose 1-100 µM, DDE = dose-dependent effect
NCI-H522 = assay: Anticancer activity against human NCI-H522 cells assessed as cell growth inhibition; type: functional, cell-based; details: dose 1-100 µM, DDE = dose-dependent effect
IGROV-1 = assay: Anticancer activity against human IGROV-1 cells assessed as cell growth inhibition; type: functional, cell-based; details: dose 1-100 µM, DDE = dose-dependent effect
SN12C = assay: Anticancer activity against human SN12C cells assessed as cell growth inhibition; type: functional, cell-based; details: dose 1-100 µM, DDE = dose-dependent effect
PC-3M [3] = assay: Antiproliferative activity against human PC-3M cells expressing PTB/GFP fusion protein assessed as disruption of RNA synthesis marker NOPP140 at 1 uM measured after 1 hr by DAPI staining based immunofluorescence microscopy; type: functional, cell-based
In short: (§1)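 50,000 PC3M cells on chamber slides were treated with 1 μM compound for 1 h at 37 °C, then fixed in 4% paraformaldehyde for 15 min, permeabilized with 0.3% Triton X-100 and blocked in 3% BSA. Primary antibodies were anti-RPA194 (1:200) and anti-NOPP140 (1:100), overnight at 4 °C, followed by secondary antibodies and DAPI mounting. Confocal images at 63×, three images of about 200 cells per group; counts of bright objects were normalized to DAPI-stained nuclei.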

[4] = biological target: Alpha-1A adrenergic receptor (Homo sapiens) (UniProt P35348); assay: Binding affinity to alpha1A receptor (unknown origin) at 10000 nM by radioligand displacement assay relative to control
Chain of Alpha-1A adrenergic receptor (Homo sapiens) (P35348 whole entry): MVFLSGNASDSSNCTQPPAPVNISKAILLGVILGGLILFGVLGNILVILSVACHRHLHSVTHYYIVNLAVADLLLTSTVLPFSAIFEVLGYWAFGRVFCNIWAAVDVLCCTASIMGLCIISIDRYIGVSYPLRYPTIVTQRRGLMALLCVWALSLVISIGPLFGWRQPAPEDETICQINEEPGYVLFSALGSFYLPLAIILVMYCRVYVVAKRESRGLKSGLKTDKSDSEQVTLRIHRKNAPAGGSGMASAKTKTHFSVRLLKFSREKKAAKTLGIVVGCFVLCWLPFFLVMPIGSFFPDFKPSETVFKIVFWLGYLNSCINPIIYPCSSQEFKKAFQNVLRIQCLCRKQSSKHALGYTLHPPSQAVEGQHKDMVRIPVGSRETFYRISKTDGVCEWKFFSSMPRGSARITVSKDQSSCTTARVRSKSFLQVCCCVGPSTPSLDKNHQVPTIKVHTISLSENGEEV

[5] = biological target: 5-hydroxytryptamine receptor 1A (Homo sapiens) (UniProt P08908); assay: Binding affinity to 5-HT1A receptor (unknown origin) at 10000 nM by radioligand displacement assay relative to control
Chain of 5-hydroxytryptamine receptor 1A (Homo sapiens) (P08908 whole entry): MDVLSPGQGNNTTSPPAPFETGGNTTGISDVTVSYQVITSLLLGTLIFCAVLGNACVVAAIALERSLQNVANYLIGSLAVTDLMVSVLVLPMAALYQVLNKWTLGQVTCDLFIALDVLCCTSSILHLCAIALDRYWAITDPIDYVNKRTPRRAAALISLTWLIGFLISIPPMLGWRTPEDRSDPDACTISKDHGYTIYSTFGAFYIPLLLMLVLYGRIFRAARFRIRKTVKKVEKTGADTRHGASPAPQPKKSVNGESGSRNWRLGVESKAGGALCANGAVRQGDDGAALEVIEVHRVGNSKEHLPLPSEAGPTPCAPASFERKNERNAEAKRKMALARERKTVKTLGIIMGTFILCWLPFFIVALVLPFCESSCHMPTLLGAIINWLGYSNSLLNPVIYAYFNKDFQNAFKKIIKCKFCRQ

[6] = biological target: 5-hydroxytryptamine receptor 1B (Homo sapiens) (UniProt P28222); assay: Binding affinity to 5-HT1B receptor (unknown origin) at 10000 nM by radioligand displacement assay relative to control
Chain of 5-hydroxytryptamine receptor 1B (Homo sapiens) (P28222 whole entry, the tested form may be a part): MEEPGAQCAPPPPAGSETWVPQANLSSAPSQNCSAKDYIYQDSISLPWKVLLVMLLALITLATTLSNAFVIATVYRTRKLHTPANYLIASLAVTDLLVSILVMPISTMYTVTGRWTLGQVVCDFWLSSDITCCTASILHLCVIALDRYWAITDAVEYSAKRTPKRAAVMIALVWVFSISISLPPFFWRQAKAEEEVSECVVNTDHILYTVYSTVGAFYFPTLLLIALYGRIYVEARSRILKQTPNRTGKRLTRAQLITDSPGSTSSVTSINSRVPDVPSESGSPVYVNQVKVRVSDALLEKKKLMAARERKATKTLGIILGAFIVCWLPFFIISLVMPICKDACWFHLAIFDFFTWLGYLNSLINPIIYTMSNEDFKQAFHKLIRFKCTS

PC-3M [7] = assay: Antiproliferative activity against human PC-3M cells expressing PTB/GFP fusion protein assessed as inhibition of nucleolar volume measured after 24 hrs by Nucleolar-id Green Detection based confocal microscopic analysis; type: functional, cell-based
[8] = Microsomal stability in CD1 mouse liver microsomes assessed as half life measured upto 60 mins in presence of NADPH by LC-MS analysis; details: CD1, mouse, liver microsomes
[9] = biological target: Muscarinic acetylcholine receptor M1 (Homo sapiens) (UniProt P11229); assay: Binding affinity to M1 receptor (unknown origin) at 10000 nM by radioligand displacement assay relative to control
Chain of Muscarinic acetylcholine receptor M1 (Homo sapiens) (P11229 whole entry): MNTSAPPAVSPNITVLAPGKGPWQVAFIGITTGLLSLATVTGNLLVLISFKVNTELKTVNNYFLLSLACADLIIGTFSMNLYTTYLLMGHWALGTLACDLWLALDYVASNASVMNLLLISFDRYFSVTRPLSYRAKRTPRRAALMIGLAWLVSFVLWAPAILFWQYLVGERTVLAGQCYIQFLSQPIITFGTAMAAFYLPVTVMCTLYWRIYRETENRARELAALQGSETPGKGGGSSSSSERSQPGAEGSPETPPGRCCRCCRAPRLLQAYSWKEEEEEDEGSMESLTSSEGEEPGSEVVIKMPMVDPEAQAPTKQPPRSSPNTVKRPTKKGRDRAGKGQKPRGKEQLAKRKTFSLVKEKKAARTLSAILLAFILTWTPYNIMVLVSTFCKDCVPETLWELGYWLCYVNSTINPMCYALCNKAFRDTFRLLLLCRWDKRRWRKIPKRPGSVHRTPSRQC

SF-268 = assay: Anticancer activity against human SF-268 cells assessed as cell growth inhibition; type: functional, cell-based; details: dose 1-100 µM, DDE = dose-dependent effect
COLO 205 = assay: Anticancer activity against human COLO 205 cells assessed as cell growth inhibition; type: functional, cell-based; details: dose 1-100 µM, DDE = dose-dependent effect
[10] = biological target: Alpha-1B adrenergic receptor (Homo sapiens) (UniProt P35368); assay: Binding affinity to alpha1B receptor (unknown origin) at 10000 nM by radioligand displacement assay relative to control
Chain of Alpha-1B adrenergic receptor (Homo sapiens) (P35368 whole entry): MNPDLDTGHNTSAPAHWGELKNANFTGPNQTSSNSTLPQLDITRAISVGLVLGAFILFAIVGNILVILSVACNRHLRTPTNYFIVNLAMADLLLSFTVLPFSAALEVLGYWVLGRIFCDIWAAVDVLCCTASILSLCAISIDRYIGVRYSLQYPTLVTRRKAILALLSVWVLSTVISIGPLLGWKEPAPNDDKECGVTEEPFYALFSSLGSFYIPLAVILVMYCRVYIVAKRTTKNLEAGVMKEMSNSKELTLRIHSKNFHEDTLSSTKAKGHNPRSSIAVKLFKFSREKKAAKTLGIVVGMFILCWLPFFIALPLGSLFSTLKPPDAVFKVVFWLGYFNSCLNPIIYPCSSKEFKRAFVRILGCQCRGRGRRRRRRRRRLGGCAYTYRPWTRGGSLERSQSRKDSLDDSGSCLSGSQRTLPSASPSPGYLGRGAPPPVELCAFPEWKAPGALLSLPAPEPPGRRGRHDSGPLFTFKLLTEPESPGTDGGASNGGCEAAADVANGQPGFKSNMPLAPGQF

[11] = biological target: GABA-A receptor; anion channel (Homo sapiens) (UniProt P14867+P47870+P18507+P28472+P48169+Q99928+Q9UN88+P34903+O00591+O14764+Q8N1C3+P18505+P78334+P47869+P31644+Q16445); assay: Binding affinity to GABAA receptor (unknown origin) at 10000 nM by radioligand displacement assay relative to control; type: protein-complex assay
UO-31 = assay: Anticancer activity against human UO-31 cells assessed as cell growth inhibition; type: functional, cell-based; details: dose 1-100 µM, DDE = dose-dependent effect
RPMI-8226 = assay: Anticancer activity against human RPMI-8226 cells assessed as cell growth inhibition; type: functional, cell-based; details: dose 1-100 µM, DDE = dose-dependent effect
KM12 = assay: Anticancer activity against human KM12 cells assessed as cell growth inhibition; type: functional, cell-based; details: dose 1-100 µM, DDE = dose-dependent effect
[12] = biological target: Sigma non-opioid intracellular receptor 1 (Homo sapiens) (UniProt Q99720); assay: Binding affinity to sigma1 receptor (unknown origin) at 10000 nM by radioligand displacement assay relative to control
[13] = mouse, in vivo, ip, 50 mg/kg, 48 h
[14] = biological target: Delta-type opioid receptor (Homo sapiens) (UniProt P41143); assay: Binding affinity to DOR receptor (unknown origin) at 10000 nM by radioligand displacement assay relative to control
Chain of Delta-type opioid receptor (Homo sapiens) (P41143 whole entry): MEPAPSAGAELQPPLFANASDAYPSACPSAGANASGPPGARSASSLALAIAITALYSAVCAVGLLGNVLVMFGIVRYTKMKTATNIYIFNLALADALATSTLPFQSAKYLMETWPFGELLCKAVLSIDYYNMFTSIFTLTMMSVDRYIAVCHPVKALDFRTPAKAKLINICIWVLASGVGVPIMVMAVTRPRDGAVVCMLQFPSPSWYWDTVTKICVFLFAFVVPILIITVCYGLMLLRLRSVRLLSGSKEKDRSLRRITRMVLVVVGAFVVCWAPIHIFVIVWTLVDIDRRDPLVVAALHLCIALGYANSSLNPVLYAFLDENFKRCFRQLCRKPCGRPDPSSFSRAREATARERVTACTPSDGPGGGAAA

[15] = biological target: Sodium-dependent dopamine transporter (Homo sapiens, UniProt Q01959); assay: Binding affinity to DAT receptor (unknown origin) by radioligand displacement assay
[16] = biological target: 5-hydroxytryptamine receptor 2C (Homo sapiens) (UniProt P28335); assay: Binding affinity to 5-HT2C receptor (unknown origin) at 10000 nM by radioligand displacement assay relative to control
Chain of 5-hydroxytryptamine receptor 2C (Homo sapiens) (P28335 whole entry): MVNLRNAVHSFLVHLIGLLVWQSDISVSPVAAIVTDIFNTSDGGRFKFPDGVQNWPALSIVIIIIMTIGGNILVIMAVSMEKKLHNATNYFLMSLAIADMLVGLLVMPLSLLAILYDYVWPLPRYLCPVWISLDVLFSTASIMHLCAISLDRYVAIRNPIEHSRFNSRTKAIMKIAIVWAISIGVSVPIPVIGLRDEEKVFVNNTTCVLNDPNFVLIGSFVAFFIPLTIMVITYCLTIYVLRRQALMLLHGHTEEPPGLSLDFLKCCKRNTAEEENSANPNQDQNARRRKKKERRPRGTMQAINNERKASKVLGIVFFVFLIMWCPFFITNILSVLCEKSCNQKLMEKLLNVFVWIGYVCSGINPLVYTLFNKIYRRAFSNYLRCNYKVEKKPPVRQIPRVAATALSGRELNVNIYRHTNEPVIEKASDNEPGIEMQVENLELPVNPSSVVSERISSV

[17] = Cmax in female BALB/c mouse at 25 mg/kg, ip at 30 min by L-MS/MS analysis; type: ADME, organism-based; set-up: dose 25 mg/kg, time 30 min, route ip; details: in vivo, 0.5 h
In short: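 Fed female BALB/c mice, about 6–8 weeks old and 25–30 g, received a single IP dose of 5 or 25 mpk in NMP/PEG400/HP-β-CD aqueous vehicle (0.5 mg/mL for the 5 mpk dose). Three mice per time point were sampled up to 48 h by retro-orbital bleed under isoflurane into K2EDTA. Plasma was spun at 2000 g, 4 °C, frozen at -80 °C, and assayed by LC/MS/MS.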

[18] = biological target: 5-hydroxytryptamine receptor 1D (Homo sapiens) (UniProt P28221); assay: Binding affinity to 5-HT1D receptor (unknown origin) at 10000 nM by radioligand displacement assay relative to control
Chain of 5-hydroxytryptamine receptor 1D (Homo sapiens) (P28221 whole entry): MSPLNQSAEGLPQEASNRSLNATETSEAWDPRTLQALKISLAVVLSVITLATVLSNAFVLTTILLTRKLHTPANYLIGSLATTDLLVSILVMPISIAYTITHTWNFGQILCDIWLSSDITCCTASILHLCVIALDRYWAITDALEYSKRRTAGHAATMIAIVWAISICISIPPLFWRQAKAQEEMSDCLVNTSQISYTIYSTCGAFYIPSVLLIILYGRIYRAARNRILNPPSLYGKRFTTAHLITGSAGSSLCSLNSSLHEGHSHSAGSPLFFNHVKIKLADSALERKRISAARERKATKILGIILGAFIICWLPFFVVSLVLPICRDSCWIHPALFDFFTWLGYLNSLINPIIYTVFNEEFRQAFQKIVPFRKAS

OVCAR-8 = assay: Anticancer activity against human OVCAR-8 cells assessed as cell growth inhibition; type: functional, cell-based; details: dose 1-100 µM, DDE = dose-dependent effect
[19] = biological target: Alpha-2A adrenergic receptor (Homo sapiens) (UniProt P08913); assay: Binding affinity to alpha2A receptor (unknown origin) at 10000 nM by radioligand displacement assay relative to control
Chain of Alpha-2A adrenergic receptor (Homo sapiens) (P08913 whole entry): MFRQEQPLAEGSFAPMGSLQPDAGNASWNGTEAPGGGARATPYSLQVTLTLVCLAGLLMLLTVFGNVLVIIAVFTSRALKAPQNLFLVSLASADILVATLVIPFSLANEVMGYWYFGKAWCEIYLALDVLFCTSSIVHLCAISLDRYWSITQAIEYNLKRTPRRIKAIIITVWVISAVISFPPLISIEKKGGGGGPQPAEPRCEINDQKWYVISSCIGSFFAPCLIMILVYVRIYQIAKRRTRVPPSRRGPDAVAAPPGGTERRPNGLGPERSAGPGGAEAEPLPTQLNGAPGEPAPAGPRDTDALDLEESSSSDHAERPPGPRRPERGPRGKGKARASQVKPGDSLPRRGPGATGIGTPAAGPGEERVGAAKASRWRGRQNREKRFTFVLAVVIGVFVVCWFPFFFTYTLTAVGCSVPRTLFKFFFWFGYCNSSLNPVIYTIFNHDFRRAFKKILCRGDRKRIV

[20] = biological target: Muscarinic acetylcholine receptor M2 (Homo sapiens) (UniProt P08172); assay: Binding affinity to M2 receptor (unknown origin) at 10000 nM by radioligand displacement assay relative to control
Chain of Muscarinic acetylcholine receptor M2 (Homo sapiens) (P08172 whole entry): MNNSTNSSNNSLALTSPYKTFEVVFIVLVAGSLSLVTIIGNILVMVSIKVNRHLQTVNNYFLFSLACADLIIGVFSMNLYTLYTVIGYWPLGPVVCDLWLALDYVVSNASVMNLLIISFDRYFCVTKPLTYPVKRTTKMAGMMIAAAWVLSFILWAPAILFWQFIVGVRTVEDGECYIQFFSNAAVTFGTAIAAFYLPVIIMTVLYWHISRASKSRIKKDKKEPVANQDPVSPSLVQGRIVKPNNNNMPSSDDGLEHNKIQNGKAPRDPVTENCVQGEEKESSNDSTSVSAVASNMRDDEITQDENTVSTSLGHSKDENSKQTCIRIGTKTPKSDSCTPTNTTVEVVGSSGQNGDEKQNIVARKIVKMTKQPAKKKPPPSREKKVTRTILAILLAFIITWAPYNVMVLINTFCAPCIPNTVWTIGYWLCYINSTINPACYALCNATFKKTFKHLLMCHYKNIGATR

HCT-15 = assay: Anticancer activity against human HCT-15 cells assessed as cell growth inhibition; type: functional, cell-based; details: dose 1-100 µM, DDE = dose-dependent effect
ACHN = assay: Anticancer activity against human ACHN cells assessed as cell growth inhibition; type: functional, cell-based; details: dose 1-100 µM, DDE = dose-dependent effect
PC-3M [21] = assay: Antiproliferative activity against human PC-3M cells expressing PTB/GFP fusion protein assessed as disruption of RNA synthesis marker RP-194 at 1 uM and measured after 1 hr by DAPI staining based immunofluorescence microscopy; type: functional, cell-based; in short: as §1

For `N=c1c2c(-c3ccccc3)c(-c3ccccc3)n(Cc3ccccc3)c2ncn1[C@H]1CC[C@H](O)CC1` [ML-246], the Activity [1] was < 50%, the pKi [2] was 5.49 and the Activity (A549) was “Dde”. The Activity (SF-539) was “Dde”, the Activity (Malme-3M) was “Dde” and the Activity (SK-MEL-2) was “Dde”. The Activity (Hs-578T) was “Dde”, the Activity (NCI-H522) was “Dde” and the Activity (IGROV-1) was “Dde”. For the same compound, the Activity (SN12C) was “Dde”, the Activity (PC-3M [3]) was “Active” and the Activity [4] was < 50%. For the same compound, the Activity [5] was < 50%, the Activity [6] was < 50% and the pIC50 (PC-3M [7]) was 6.21. For the same compound, the half-life at 1 h [8] was 2 h, the Activity [9] was < 50% and the Activity (SF-268) was “Dde”. For the same compound, the Activity (COLO 205) was “Dde”, the Activity [10] was < 50% and the Activity [11] was < 50%. For the same compound, the Activity (UO-31) was “Dde”, the Activity (RPMI-8226) was “Dde” and the Activity (KM12) was “Dde”. For the same compound, the Activity [12] was < 50%, the AUC [13] was 231.77 µM·h and the Activity [14] was < 50%. The pKi [15] was 5.47, the Activity [16] was < 50% and the Cmax [17] was 6.17 µM. The Activity [18] was < 50%, the Activity (OVCAR-8) was “Dde” and the Activity [19] was < 50%. For the same compound, the Activity [20] was < 50%, the Activity (HCT-15) was “Dde” and the Activity (ACHN) was “Dde”. The Activity (PC-3M [21]) was “Active”.
